# Source: ChEMBL document CHEMBL1157543, “Synthesis and biological evaluation of polysulfated oligosaccharide glycosides as inhibitors of angiogenesis and tumor growth” (J Med Chem, 2010)
# How the values were obtained:
# Heparanase = molecular target: T1, Heparanase (Homo sapiens, UniProt Q9Y251); assay: Inhibition of human recombinant heparanase
# T1 sequence (Q9Y251 whole entry): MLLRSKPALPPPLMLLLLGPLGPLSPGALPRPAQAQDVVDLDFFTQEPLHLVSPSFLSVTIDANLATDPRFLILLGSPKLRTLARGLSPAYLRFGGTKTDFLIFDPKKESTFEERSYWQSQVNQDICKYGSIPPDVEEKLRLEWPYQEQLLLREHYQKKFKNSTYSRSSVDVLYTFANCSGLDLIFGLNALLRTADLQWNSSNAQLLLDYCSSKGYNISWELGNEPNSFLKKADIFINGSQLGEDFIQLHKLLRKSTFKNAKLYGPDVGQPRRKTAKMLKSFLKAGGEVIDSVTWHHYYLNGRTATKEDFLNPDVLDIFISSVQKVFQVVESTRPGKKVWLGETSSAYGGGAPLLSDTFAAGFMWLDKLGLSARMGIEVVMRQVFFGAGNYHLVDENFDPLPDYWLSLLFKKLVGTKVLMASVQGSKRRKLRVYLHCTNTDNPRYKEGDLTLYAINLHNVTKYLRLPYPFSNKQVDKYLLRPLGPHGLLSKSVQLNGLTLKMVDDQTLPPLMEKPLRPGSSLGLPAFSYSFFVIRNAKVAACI
# In short: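 Recombinant human heparanase assayed by ultrafiltration with 3H-labelled heparan sulfate as substrate (Km = 1.64 μM). Ki values with standard error were derived from inhibition response curves.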
# [1] = molecular target: Fibroblast growth factor 1 (Homo sapiens, UniProt P05230); assay: Binding affinity to FGF1 by surface plasmon-based solution affinity assay
# Sequence of Fibroblast growth factor 1 (P05230 whole entry): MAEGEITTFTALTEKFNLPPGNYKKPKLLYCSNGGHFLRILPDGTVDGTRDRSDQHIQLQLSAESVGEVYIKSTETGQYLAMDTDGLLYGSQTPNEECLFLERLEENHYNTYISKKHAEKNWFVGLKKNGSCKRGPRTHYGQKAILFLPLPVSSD
# In short: (§1)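 Surface plasmon resonance solution affinity assay on heparin-coated CM4 chips. Buffer: HBS-EP (10 mM HEPES pH 7.4, 150 mM NaCl, 3.0 mM EDTA, 0.005% polysorbate 20). Kd is the mean of at least duplicate measurements ± SD.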
# [2] = molecular target: Fibroblast growth factor 2 (Homo sapiens, UniProt P09038); assay: Binding affinity to FGF2 by surface plasmon-based solution affinity assay
# Sequence of Fibroblast growth factor 2 (P09038 143-288 limits assumed): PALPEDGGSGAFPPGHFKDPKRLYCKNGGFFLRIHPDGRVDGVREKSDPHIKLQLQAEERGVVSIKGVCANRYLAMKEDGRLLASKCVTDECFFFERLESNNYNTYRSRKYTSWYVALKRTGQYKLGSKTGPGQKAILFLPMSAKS
# In short: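 Surface plasmon resonance solution affinity assay on heparin-coated CM4 chips. FGF-2 binding run in HBS-EP containing 300 mM NaCl. Kd is the mean of at least duplicate measurements ± SD.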
# [3] = molecular target: T2, Vascular endothelial growth factor A, long form (Homo sapiens, UniProt P15692); assay: Binding affinity to VEGF by surface plasmon-based solution affinity assay; in short: as §1
# T2 sequence (P15692 whole entry): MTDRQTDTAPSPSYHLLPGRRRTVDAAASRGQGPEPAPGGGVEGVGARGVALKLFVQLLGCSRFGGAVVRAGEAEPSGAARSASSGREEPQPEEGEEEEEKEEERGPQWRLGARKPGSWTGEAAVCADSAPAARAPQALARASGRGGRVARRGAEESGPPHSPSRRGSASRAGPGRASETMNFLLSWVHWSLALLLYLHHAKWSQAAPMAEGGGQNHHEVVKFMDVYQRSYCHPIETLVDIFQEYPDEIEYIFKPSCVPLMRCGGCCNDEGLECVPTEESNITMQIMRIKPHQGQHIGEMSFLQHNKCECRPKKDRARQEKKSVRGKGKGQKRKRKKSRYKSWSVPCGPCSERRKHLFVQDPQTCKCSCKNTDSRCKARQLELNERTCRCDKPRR
# Plasma [4] = assay: Anticoagulant activity in human plasma assessed as activated partial thromboplastin time; format: functional
# In short: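 Pooled normal human plasma spiked with compound in PBS at 0.1 mg/mL (methods give a 0–100 μg/mL range); APTT elevation measured. Normal range 26–36 s. Values are means of two determinations.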
# Plasma [5] = assay: Anticoagulant activity in human plasma by heptest; format: functional
# In short: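 Heptest clot assay. Plasma (centrifuged 1800g, 10 min, used within 30 min) incubated with compound 2 min at 37 °C. Factor Xa added, 2 min at 37 °C, then clotting started with Recalmix; read on a ball coagulometer. Normal range 13–20 s; means of two determinations.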
# HUVEC = assay: Cytotoxicity against HUVEC; format: cell-based; conditions: human
Compound,Ki (Heparanase),Kd [1],Kd [2],Kd [3],Time (Plasma [4]),Activity (Plasma [5]),LC50 (HUVEC)
O=S(=O)([O-])OC[C@H]1O[C@H](OCCCCCCCCn2cc(-c3cccc4ccccc34)nn2)[C@@H](O[C@H]2O[C@H](COS(=O)(=O)[O-])[C@@H](OS(=O)(=O)[O-])[C@H](O[C@H]3O[C@H](COS(=O)(=O)[O-])[C@@H](OS(=O)(=O)[O-])[C@H](O[C@H]4O[C@H](COS(=O)(=O)[O-])[C@@H](OS(=O)(=O)[O-])[C@H](O[C@H]5O[C@H](COS(=O)(=O)[O-])[C@@H](OS(=O)(=O)[O-])[C@H](OS(=O)(=O)[O-])[C@@H]5OS(=O)(=O)[O-])[C@@H]4OS(=O)(=O)[O-])[C@@H]3OS(=O)(=O)[O-])[C@@H]2OS(=O)(=O)[O-])[C@@H](OS(=O)(=O)[O-])[C@@H]1OS(=O)(=O)[O-].[Na+].[Na+].[Na+].[Na+].[Na+].[Na+].[Na+].[Na+].[Na+].[Na+].[Na+].[Na+].[Na+].[Na+].[Na+].[Na+],360 nM,0.12 nM,35 nM,0.7 nM,89 s,20 s,> 100000 nM
CN(C)c1cccc2c(S(=O)(=O)NCCCO[C@H]3O[C@H](COS(=O)(=O)[O-])[C@@H](OS(=O)(=O)[O-])[C@H](OS(=O)(=O)[O-])[C@@H]3O[C@H]3O[C@H](COS(=O)(=O)[O-])[C@@H](OS(=O)(=O)[O-])[C@H](O[C@H]4O[C@H](COS(=O)(=O)[O-])[C@@H](OS(=O)(=O)[O-])[C@H](O[C@H]5O[C@H](COS(=O)(=O)[O-])[C@@H](OS(=O)(=O)[O-])[C@H](O[C@H]6O[C@H](COS(=O)(=O)[O-])[C@@H](OS(=O)(=O)[O-])[C@H](OS(=O)(=O)[O-])[C@@H]6OS(=O)(=O)[O-])[C@@H]5OS(=O)(=O)[O-])[C@@H]4OS(=O)(=O)[O-])[C@@H]3OS(=O)(=O)[O-])cccc12.[Na+].[Na+].[Na+].[Na+].[Na+].[Na+].[Na+].[Na+].[Na+].[Na+].[Na+].[Na+].[Na+].[Na+].[Na+].[Na+],570 nM,0.79 nM,86 nM,12.2 nM,–,–,> 100000 nM
O=S(=O)([O-])OC[C@H]1O[C@H](OCCCn2cc(-c3ccccc3)nn2)[C@@H](O[C@H]2O[C@H](COS(=O)(=O)[O-])[C@@H](OS(=O)(=O)[O-])[C@H](O[C@H]3O[C@H](COS(=O)(=O)[O-])[C@@H](OS(=O)(=O)[O-])[C@H](O[C@H]4O[C@H](COS(=O)(=O)[O-])[C@@H](OS(=O)(=O)[O-])[C@H](OS(=O)(=O)[O-])[C@@H]4OS(=O)(=O)[O-])[C@@H]3OS(=O)(=O)[O-])[C@@H]2OS(=O)(=O)[O-])[C@@H](OS(=O)(=O)[O-])[C@@H]1OS(=O)(=O)[O-].[Na+].[Na+].[Na+].[Na+].[Na+].[Na+].[Na+].[Na+].[Na+].[Na+].[Na+].[Na+].[Na+],610 nM,0.36 nM,550 nM,25 nM,–,–,> 100000 nM
CCCCc1ccc(CO[C@H]2O[C@H](COS(=O)(=O)[O-])[C@@H](OS(=O)(=O)[O-])[C@H](OS(=O)(=O)[O-])[C@@H]2O[C@H]2O[C@H](COS(=O)(=O)[O-])[C@@H](OS(=O)(=O)[O-])[C@H](O[C@H]3O[C@H](COS(=O)(=O)[O-])[C@@H](OS(=O)(=O)[O-])[C@H](O[C@H]4O[C@H](COS(=O)(=O)[O-])[C@@H](OS(=O)(=O)[O-])[C@H](OS(=O)(=O)[O-])[C@@H]4OS(=O)(=O)[O-])[C@@H]3OS(=O)(=O)[O-])[C@@H]2OS(=O)(=O)[O-])cc1.[Na+].[Na+].[Na+].[Na+].[Na+].[Na+].[Na+].[Na+].[Na+].[Na+].[Na+].[Na+].[Na+],310 nM,0.21 nM,160 nM,12 nM,73.1 s,49.8 s,> 100000 nM
O=S(=O)([O-])OC[C@H]1O[C@H](OCCCCCCCCCCCCn2cc(-c3ccccc3)nn2)[C@@H](O[C@H]2O[C@H](COS(=O)(=O)[O-])[C@@H](OS(=O)(=O)[O-])[C@H](O[C@H]3O[C@H](COS(=O)(=O)[O-])[C@@H](OS(=O)(=O)[O-])[C@H](O[C@H]4O[C@H](COS(=O)(=O)[O-])[C@@H](OS(=O)(=O)[O-])[C@H](O[C@H]5O[C@H](COS(=O)(=O)[O-])[C@@H](OS(=O)(=O)[O-])[C@H](OS(=O)(=O)[O-])[C@@H]5OS(=O)(=O)[O-])[C@@H]4OS(=O)(=O)[O-])[C@@H]3OS(=O)(=O)[O-])[C@@H]2OS(=O)(=O)[O-])[C@@H](OS(=O)(=O)[O-])[C@@H]1OS(=O)(=O)[O-].[Na+].[Na+].[Na+].[Na+].[Na+].[Na+].[Na+].[Na+].[Na+].[Na+].[Na+].[Na+].[Na+].[Na+].[Na+].[Na+],270 nM,2.3 nM,253 nM,5.1 nM,–,–,> 100000 nM
O=S(=O)([O-])OC[C@H]1O[C@H](OCCCCCCCCCCCCn2cc(-c3cccc4ccccc34)nn2)[C@@H](O[C@H]2O[C@H](COS(=O)(=O)[O-])[C@@H](OS(=O)(=O)[O-])[C@H](O[C@H]3O[C@H](COS(=O)(=O)[O-])[C@@H](OS(=O)(=O)[O-])[C@H](O[C@H]4O[C@H](COS(=O)(=O)[O-])[C@@H](OS(=O)(=O)[O-])[C@H](O[C@H]5O[C@H](COS(=O)(=O)[O-])[C@@H](OS(=O)(=O)[O-])[C@H](OS(=O)(=O)[O-])[C@@H]5OS(=O)(=O)[O-])[C@@H]4OS(=O)(=O)[O-])[C@@H]3OS(=O)(=O)[O-])[C@@H]2OS(=O)(=O)[O-])[C@@H](OS(=O)(=O)[O-])[C@@H]1OS(=O)(=O)[O-].[Na+].[Na+].[Na+].[Na+].[Na+].[Na+].[Na+].[Na+].[Na+].[Na+].[Na+].[Na+].[Na+].[Na+].[Na+].[Na+],270 nM,0.19 nM,73 nM,0.79 nM,–,–,> 100000 nM
CN(C)c1cccc2c(S(=O)(=O)NCCCCCCCCO[C@H]3O[C@H](COS(=O)(=O)[O-])[C@@H](OS(=O)(=O)[O-])[C@H](OS(=O)(=O)[O-])[C@@H]3O[C@H]3O[C@H](COS(=O)(=O)[O-])[C@@H](OS(=O)(=O)[O-])[C@H](O[C@H]4O[C@H](COS(=O)(=O)[O-])[C@@H](OS(=O)(=O)[O-])[C@H](O[C@H]5O[C@H](COS(=O)(=O)[O-])[C@@H](OS(=O)(=O)[O-])[C@H](OS(=O)(=O)[O-])[C@@H]5OS(=O)(=O)[O-])[C@@H]4OS(=O)(=O)[O-])[C@@H]3OS(=O)(=O)[O-])cccc12.[Na+].[Na+].[Na+].[Na+].[Na+].[Na+].[Na+].[Na+].[Na+].[Na+].[Na+].[Na+].[Na+],330 nM,0.2 nM,130 nM,8.9 nM,–,–,> 100000 nM
O=S(=O)([O-])OC[C@H]1O[C@H](OCCCn2cc(-c3ccccc3)nn2)[C@@H](O[C@H]2O[C@H](COS(=O)(=O)[O-])[C@@H](OS(=O)(=O)[O-])[C@H](O[C@H]3O[C@H](COS(=O)(=O)[O-])[C@@H](OS(=O)(=O)[O-])[C@H](O[C@H]4O[C@H](COS(=O)(=O)[O-])[C@@H](OS(=O)(=O)[O-])[C@H](O[C@H]5O[C@H](COS(=O)(=O)[O-])[C@@H](OS(=O)(=O)[O-])[C@H](OS(=O)(=O)[O-])[C@@H]5OS(=O)(=O)[O-])[C@@H]4OS(=O)(=O)[O-])[C@@H]3OS(=O)(=O)[O-])[C@@H]2OS(=O)(=O)[O-])[C@@H](OS(=O)(=O)[O-])[C@@H]1OS(=O)(=O)[O-].[Na+].[Na+].[Na+].[Na+].[Na+].[Na+].[Na+].[Na+].[Na+].[Na+].[Na+].[Na+].[Na+].[Na+].[Na+].[Na+],350 nM,0.1 nM,83 nM,1.4 nM,–,–,> 100000 nM
